Where “and” joins values, the source holds several entries; their conditions need not be identical. Equal values may be shown once. Entries after “also recorded” stand apart in the source; their conditions may differ.
Key:
[1] = Plasma glasdegib pharmacokinetics after single oral doses; assay type: in vivo, human; settings: for AUCextrap / CL/F: fasted, n=35, arithmetic mean ± SD; for Cmax / half-life: human, plasma, po
In short: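 Healthy volunteers in a randomized, double-blind, 4-period crossover received single oral doses after an overnight fast (≥10 hours), with washout ≥6 days. Plasma was assayed by validated HPLC-MS/MS: calibration 3–3000 ng/mL with 1/concentration² weighting, LLOQ 3 ng/mL, samples stored at −70°C. Cmax, Tmax, AUClast, AUCinf, CL/F, apparent volume and terminal half-life were derived by noncompartmental analysis.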

[2] = system: cardiac repolarization (QTc interval) in healthy volunteers; test: Thorough QT study: ANCOVA of QTcF versus time-matched placebo; assay type: in vivo, human; settings: for QTcF Difference (Glasdegib‐Placebo) (90%CI) / QTcF LS Mean: N = 35
[3] = system: cardiac repolarization (QTc interval) in healthy volunteers; test: Exposure-response; assay type: in vivo, human
healthy volunteers = test: Safety and tolerability; assay type: in vivo, human
[4] = system: human ether‐à‐go‐go‐related gene (hERG) potassium channels; settings: human embryonic kidney 293 cells; cited from earlier work
[5] = system: patients with advanced hematologic malignancies; settings: cited from earlier work
[6] = patient population, cited from earlier work
[7] = glasdegib 150 mg single oral dose
[8] = glasdegib 300 mg single oral dose
[9] = glasdegib 150 mg single dose, 0.5 h postdose
[10] = glasdegib 150 mg single dose, 1 h postdose
[11] = glasdegib 150 mg single dose, 1.5 h postdose
[12] = glasdegib 150 mg single dose, 2 h postdose
[13] = glasdegib 150 mg single dose, 3 h postdose
[14] = glasdegib 150 mg single dose, 4 h postdose
[15] = glasdegib 150 mg single dose, 6 h postdose
[16] = glasdegib 150 mg single dose, 24 h postdose
[17] = glasdegib 300 mg single dose, 0.5 h postdose
[18] = glasdegib 300 mg single dose, 1 h postdose
[19] = glasdegib 300 mg single dose, 1.5 h postdose
[20] = glasdegib 300 mg single dose, 2 h postdose
[21] = glasdegib 300 mg single dose, 3 h postdose
[22] = glasdegib 300 mg single dose, 4 h postdose
[23] = glasdegib 300 mg single dose, 6 h postdose
[24] = glasdegib 300 mg single dose, 24 h postdose
[25] = moxifloxacin 400 mg single dose

SMILES: CN1CC[C@@H](NC(=O)Nc2ccc(C#N)cc2)C[C@@H]1c1nc2ccccc2[nH]1 [Glasdegib]
- AUCextrap [1, 7]: 0.6660 ± 0.30%
- CL/F [1, 7]: 10.37 ± 3.58 L/h
- AUCextrap [1, 8]: 0.4113 ± 0.19%
- CL/F [1, 8]: 10.09 ± 3.05 L/h
- Cmax ([1]; 150 mg): 1120 ± 388 ng/mL
- half-life ([1]; 150 mg): 15.8 ± 2.06 h
- Cmax ([1]; 300 mg): 2300 ± 651 ng/mL
- half-life ([1]; 300 mg): 15.5 ± 1.77 h
- dose proportionality of geometric mean AUCinf and Cmax ([1]; single oral doses of 150 and 300 mg): increased proportionally with dose
- highest 90%CI upper bound for the largest and placebo‐ and baseline‐adjusted QTcF change ([2]; glasdegib 150 mg (therapeutic plasma exposure), 4 hours postdose): 10.22 milliseconds
- upper bound of the 2‐sided 90%CIs for all time‐matched least‐squares mean differences in QTcF between glasdegib and placebo ([2]; glasdegib 150 mg and 300 mg single doses): < 20 milliseconds
- QTcF Difference (Glasdegib‐Placebo) (90%CI) [2, 9]: −0.09 (−2.28 to 2.09) Milliseconds
- QTcF LS Mean [2, 9]: 406.43 Milliseconds
- QTcF Difference (Glasdegib‐Placebo) (90%CI) [2, 10]: 2.07 (−0.11 to 4.25) Milliseconds
- QTcF LS Mean [2, 10]: 407.86 Milliseconds
- QTcF Difference (Glasdegib‐Placebo) (90%CI) [2, 11]: 5.17 (2.99‐7.35) Milliseconds
- QTcF LS Mean [2, 11]: 410.08 Milliseconds
- QTcF Difference (Glasdegib‐Placebo) (90%CI) [2, 12]: 5.98 (3.80‐8.16) Milliseconds
- QTcF LS Mean [2, 12]: 410.58 Milliseconds
- QTcF Difference (Glasdegib‐Placebo) (90%CI) [2, 13]: 7.76 (5.58‐9.95) Milliseconds
- QTcF LS Mean [2, 13]: 412.06 Milliseconds
- QTcF Difference (Glasdegib‐Placebo) (90%CI) [2, 14]: 8.03 (5.85‐10.22) Milliseconds
- QTcF LS Mean [2, 14]: 413.23 Milliseconds
- QTcF Difference (Glasdegib‐Placebo) (90%CI) [2, 15]: 5.11 (2.93‐7.29) Milliseconds
- QTcF LS Mean [2, 15]: 407.38 Milliseconds
- QTcF Difference (Glasdegib‐Placebo) (90%CI) [2, 16]: 5.92 (3.74‐8.10) Milliseconds
- QTcF LS Mean [2, 16]: 410.98 Milliseconds
- highest 90%CI upper bound for the largest, placebo‐ and baseline‐adjusted QTcF change ([2]; glasdegib 300 mg (supratherapeutic plasma exposure), 3 hours postdose): 15.61 milliseconds
- QTcF Difference (Glasdegib‐Placebo) (90%CI) [2, 17]: 0.65 (−1.53 to 2.83) Milliseconds
- QTcF LS Mean [2, 17]: 407.18 Milliseconds
- QTcF Difference (Glasdegib‐Placebo) (90%CI) [2, 18]: 5.14 (2.96‐7.32) Milliseconds
- QTcF LS Mean [2, 18]: 410.92 Milliseconds
- QTcF Difference (Glasdegib‐Placebo) (90%CI) [2, 19]: 9.84 (7.66‐12.02) Milliseconds
- QTcF LS Mean [2, 19]: 414.75 Milliseconds
- QTcF Difference (Glasdegib‐Placebo) (90%CI) [2, 20]: 11.06 (8.88‐13.24) Milliseconds
- QTcF LS Mean [2, 20]: 415.66 Milliseconds
- QTcF Difference (Glasdegib‐Placebo) (90%CI) [2, 21]: 13.43 (11.25‐15.61) Milliseconds
- QTcF LS Mean [2, 21]: 417.72 Milliseconds
- QTcF Difference (Glasdegib‐Placebo) (90%CI) [2, 22]: 13.41 (11.23‐15.59) Milliseconds
- QTcF LS Mean [2, 22]: 418.60 Milliseconds
- QTcF Difference (Glasdegib‐Placebo) (90%CI) [2, 23]: 10.82 (8.64‐13.00) Milliseconds
- QTcF LS Mean [2, 23]: 413.08 Milliseconds
- QTcF Difference (Glasdegib‐Placebo) (90%CI) [2, 24]: 8.91 (6.73‐11.09) Milliseconds
- QTcF LS Mean [2, 24]: 413.96 Milliseconds
- PK/PD hysteresis (lag between plasma concentration and effect on QTc) ([3]; 150 and 300 mg single doses): No PK/PD hysteresis
- mean slope estimate describing the ∆QTcF‐concentration relationship ([3]; LME model): 0.005 ms/ng/mL
- effect on heart rate (change in RR interval, ∆RR versus concentration) ([3]; LME model of ∆RR versus glasdegib concentration): not to have a meaningful effect on heart rate; also recorded: relationship of negligible magnitude
- Slope Estimate From Final Model, ∆QTcF per ng/mL (95%CI) ([3]; QTcF, LME model): 0.005 (0.004‐0.006) Milliseconds per ng/mL
- Slope Estimate From Final Model, ∆QTcS per ng/mL (95%CI) ([3]; QTcS (study population-specific correction), LME model): 0.004 (0.003‐0.005) Milliseconds per ng/mL
- Model‐Derived ∆∆QTcS (90%CI) ([3]; Supratherapeutic Steady‐State Cmax (2445 ng/mL)): 11.89 (10.14‐13.64) Milliseconds
- Model‐Derived ∆∆QTcF (90%CI) ([3]; Supratherapeutic Steady‐State Cmax (2445 ng/mL), 200 mg once daily): 13.72 (11.95‐15.49) Milliseconds
- Model‐Derived ∆∆QTcS (90%CI) ([3]; Therapeutic Steady‐State Cmax (1137 ng/mL)): 6.55 (5.68‐7.43) Milliseconds
- Model‐Derived ∆∆QTcF (90%CI) ([3]; Therapeutic Steady‐State Cmax (1137 ng/mL), 100 mg once daily): 7.34 (6.46‐8.22) Milliseconds
- Model‐Derived ∆∆QTcF (90%CI) ([3]; Therapeutic Steady‐State Cmax (1137 ng/mL), 100 mg once daily, listed as glasdegib): 7.3 Milliseconds and 7.34 Milliseconds
- upper bound of the 90%CI of mean predicted ΔΔQTcF ([3]; mean therapeutic glasdegib Cmax): < 10 milliseconds
- upper bound of the 90%CI of mean predicted ΔΔQTcF ([3]; supratherapeutic glasdegib Cmax (twice the therapeutic dose)): < 20 milliseconds
- treatment‐emergent AEs (TEAEs), number (healthy volunteers; glasdegib 150 mg single dose): 25
- treatment‐related AEs (TRAEs), number (healthy volunteers; glasdegib 150 mg single dose): 20
- treatment‐emergent AEs (TEAEs), number (healthy volunteers; glasdegib 300 mg single dose): 26
- treatment‐related AEs (TRAEs), number (healthy volunteers; glasdegib 300 mg single dose): 20
- tolerability (in words) (healthy volunteers; single oral doses of 150 and 300 mg, healthy adult subjects): well tolerated
- hERG potassium channel inhibition (in words) [4]: inhibit the human ether‐à‐go‐go‐related gene (hERG) potassium channels in a concentration‐dependent manner
- QTc experienced by some patients ([5]; multiple dosing at 400 mg and 600 mg once daily): > 500 milliseconds
- maximum tolerated dose ([5]; single-agent, patients with advanced hematologic malignancies): 400 mg once daily
- Therapeutic Steady‐State Cmax ([6]; 100 mg once daily): Therapeutic Steady‐State Cmax (1137 ng/mL)
- Supratherapeutic Steady‐State Cmax ([6]; 200 mg once daily): Supratherapeutic Steady‐State Cmax (2445 ng/mL)

SMILES: COc1c(N2C[C@@H]3CCCN[C@@H]3C2)c(F)cc2c(=O)c(C(=O)O)cn(C3CC3)c12 [Moxifloxacin]
- treatment‐emergent AEs (TEAEs), number (healthy volunteers; [25]): 27
- treatment‐related AEs (TRAEs), number (healthy volunteers; [25]): 23

— publication PMC7983888 (Clinical Pharmacology in Drug Development, 2020)
